Results published in ChEMBL document CHEMBL1152584, “Synthesis of heteroaromatic tropeines and heterogeneous binding to glycine receptors” (Bioorg Med Chem, 2009).

Legend:
[1] = molecular target: T1, Glycine receptor subunit alpha-1 (Rattus norvegicus, UniProt P07727); assay: Displacement of [3H]strychnine from GlyR in Wistar rat spinal cord by scintillation spectrometry
T1 sequence (P07727 whole entry): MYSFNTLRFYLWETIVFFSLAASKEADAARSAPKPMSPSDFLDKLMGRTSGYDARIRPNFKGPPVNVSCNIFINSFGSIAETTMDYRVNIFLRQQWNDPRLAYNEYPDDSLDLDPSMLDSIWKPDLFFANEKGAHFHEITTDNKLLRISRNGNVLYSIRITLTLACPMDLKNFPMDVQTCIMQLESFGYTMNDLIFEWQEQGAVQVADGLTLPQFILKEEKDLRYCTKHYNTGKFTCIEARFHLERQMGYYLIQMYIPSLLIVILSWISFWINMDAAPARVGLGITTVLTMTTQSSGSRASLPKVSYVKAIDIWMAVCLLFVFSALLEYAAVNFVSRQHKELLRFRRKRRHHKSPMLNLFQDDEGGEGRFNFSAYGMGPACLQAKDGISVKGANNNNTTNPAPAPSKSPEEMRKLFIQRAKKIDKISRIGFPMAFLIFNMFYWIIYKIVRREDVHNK
Procedure, shortened: (§1)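 Duplicate aliquots filtered, washed with ice-cold buffer, counted by scintillation. Nonspecific binding defined with 2 mM glycine. IC50 and Hill slope from nonlinear sigmoidal fitting. Two-site fits used pooled data, chosen by F test.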

[2] = molecular target: T2, Glycine receptor subunit alpha-1 (Rattus norvegicus) (UniProt P07727); assay: Selectivity ratio of IC50 for GlyR low affinity site to IC50 for GlyR high affinity site in Wistar rat spinal cord
T2 sequence (whole entry): T1 sequence (P07727 whole entry)

[3] = molecular target: T1, Glycine receptor subunit alpha-1; assay: Displacement of [3H]strychnine from GlyR high affinity site in Wistar rat spinal cord by scintillation spectrometry; procedure, shortened: as §1
[4] = molecular target: T1, Glycine receptor subunit alpha-1; assay: Displacement of [3H]strychnine from GlyR low affinity site in Wistar rat spinal cord by scintillation spectrometry; procedure, shortened: as §1
[5] = molecular target: T3, 5-hydroxytryptamine receptor 3A (Rattus norvegicus, UniProt P35563); assay: Displacement of [3H]granisectron from 5HT3 receptor in Wistar rat forebrain
T3 sequence (P35563 whole entry): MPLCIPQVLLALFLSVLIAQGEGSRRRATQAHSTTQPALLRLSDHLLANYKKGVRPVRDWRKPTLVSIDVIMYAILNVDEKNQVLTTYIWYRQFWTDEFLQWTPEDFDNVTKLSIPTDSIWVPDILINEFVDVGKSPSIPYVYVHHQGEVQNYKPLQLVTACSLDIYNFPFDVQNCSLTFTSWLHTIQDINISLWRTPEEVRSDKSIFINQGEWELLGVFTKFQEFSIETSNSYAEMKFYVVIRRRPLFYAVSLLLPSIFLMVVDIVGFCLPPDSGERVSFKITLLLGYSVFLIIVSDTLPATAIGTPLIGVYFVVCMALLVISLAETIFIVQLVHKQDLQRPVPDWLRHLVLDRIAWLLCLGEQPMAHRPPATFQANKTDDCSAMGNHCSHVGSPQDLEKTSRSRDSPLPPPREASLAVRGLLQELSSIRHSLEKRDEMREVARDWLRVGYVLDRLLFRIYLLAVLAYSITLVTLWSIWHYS
Procedure, shortened: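 Crude membranes from male rat forebrain (cortex + hippocampus), homogenized in 10 mM HEPES/140 mM NaCl pH 7.5, centrifuged, washed, frozen; thawed and spun before use. Incubated with 0.2 nM [3H]granisetron at 0 °C for 2.5 h. Nonspecific binding defined with 10 µM granisetron.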

[6] = molecular target: T1, Glycine receptor subunit alpha-1; assay: Displacement of [3H]strychnine from GlyR high affinity site in Wistar rat spinal cord by scintillation spectrometry in presence of 10 uM glycine; procedure, shortened: as §1
[7] = molecular target: T1, Glycine receptor subunit alpha-1; assay: Displacement of [3H]strychnine from GlyR low affinity site in Wistar rat spinal cord by scintillation spectrometry in presence of 10 uM glycine; procedure, shortened: as §1
[8] = molecular target: T1, Glycine receptor subunit alpha-1; assay: Displacement of [3H]strychnine from GlyR in Wistar rat spinal cord by scintillation spectrometry in presence of 10 uM glycine; procedure, shortened: as §1

Row | Compound | IC50 [1] [nM] | Ratio IC50 [2] | IC50 [3] [nM] | IC50 [4] [nM] | IC50 [5] [nM] | IC50 [6] [nM] | IC50 [7] [nM] | IC50 [8] [nM]
1 | O=C(O[C@H]1C[C@H]2CC[C@@H](C1)N2)c1cccs1 | 41.7 | 1 | – | – | – | – | – | –
2 | CN1[C@@H]2CC[C@H]1C[C@@H](OC(=O)c1ccc[nH]1)C2 | 11200 | 615 | 33.9 | 20900 | – | – | – | –
3 | CN1[C@@H]2CC[C@H]1C[C@@H](OC(=O)c1cccnc1)C2 | 4270 | 390 | 58.9 | 22900 | – | – | – | –
4 | O=C(O[C@H]1C[C@H]2CC[C@@H](C1)N2)c1ccco1 | 79.4 | 1 | – | – | – | – | – | –
5 | O=C(O[C@H]1C[C@H]2CC[C@@H](C1)N2)c1cccnc1 | 100 | 1 | – | – | – | – | – | –
6 | CN1[C@@H]2CC[C@H]1C[C@@H](OC(=O)c1cc3ccccc3n1C)C2 | 1580 | 240 | 10.2 | 2400 | 18 | – | – | –
7 | CN1[C@@H]2CC[C@H]1C[C@@H](OC(=O)c1cnc3ccccc3c1)C2 | 1910 | 76 | 72.4 | 5500 | – | – | – | –
8 | O=C(O[C@H]1C[C@H]2CC[C@@H](C1)N2)c1ccc[nH]1 | 129 | 1 | – | – | – | – | – | –
9 | O=C(O[C@H]1C[C@H]2CC[C@@H](C1)N2)c1cnc2ccccc2c1 | 166 | 1 | – | – | – | – | – | –
10 | CN1[C@@H]2CC[C@H]1C[C@H](OC(=O)c1cc3ccccc3[nH]1)C2 | 4680 | 133 | 60.3 | 7940 | – | – | – | –
11 | O=C(O[C@H]1C[C@H]2CC[C@@H](C1)N2)c1cc2ccccc2[nH]1 | 234 | 1 | – | – | 32 | – | – | –
12 | CN1[C@@H]2CC[C@H]1C[C@@H](OC(=O)c1cccn1C)C2 | 7590 | > 1 | – | – | – | – | – | –
13 | CN1[C@@H]2CC[C@H]1C[C@@H](OC(=O)c1ccco1)C2 | 5620 | 200 | 50.1 | 10000 | – | – | – | –
14 | Cn1c(C(=O)O[C@H]2C[C@H]3CC[C@@H](C2)N3)cc2ccccc21 | 33.9 | 11 | 11.5 | 126 | 25 | 1.07 | 135 | 70.8
15 | CN1[C@@H]2CC[C@H]1C[C@@H](OC(=O)c1cccs1)C2 | 1910 | 47 | 89.1 | 4270 | – | – | – | –
